# Calls of active or inactive are those of the source. The rule behind the calls is not given here.
# Tests used:
# A549 [1] = test: Cytotoxicity against human A549 cells after 48 hrs by MTT assay; assay type: functional, cell-based; conditions: Homo sapiens, A549, 48 h
# Outline: (§1)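 Log-phase cells (40000–50000 cells/mL) grown in DMEM with 10% fetal calf serum (5% CO2, 37 °C) and exposed 48 h to five concentrations, 3–5 replicates. Read-out was MTT with absorbance at 570 nm; IC50 reported as mean ± SD of three independent experiments. Resistant A549 and HeLa sublines were made by stepwise paclitaxel selection; resistance index = IC50(resistant)/IC50(sensitive).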
# A549 [2] = test: Effect on chromosomal alteration in human A549 cells at 10 uM after 22 hrs by DAPI/FITC staining-based laser fluorescence confocal microscopic analysis; assay type: functional, cell-based
# Outline: (§2)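 Confocal imaging of A549 cells exposed for 22 h to compound or vehicle (0.2% DMSO final), added at 70% confluency after overnight growth. Fixation followed by 0.5% Triton X-100 permeabilization and 10% goat serum blocking; tubulin stained with FITC anti-α-tubulin (1:100, 2 h, 37 °C), nuclei counterstained with DAPI. Wide-field images taken at 10–15 random slide locations.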
# A549 [3] = test: Cell cycle arrest in human A549 cells assessed as accumulation at G1 phase at 5 uM after 24 hrs by propidium iodide staining-based flow cytometry (reference value: 87.56 %); assay type: functional
# A549 [4] = test: Cell cycle arrest in human A549 cells assessed as accumulation at G1 phase at 0.1 uM after 24 hrs by propidium iodide staining-based flow cytometry (reference value: 87.56 %); assay type: functional
# A549 [5] = test: Antimitotic activity against human A549 cells assessed as cell mitotic arrest at 10 uM after 22 hrs by DAPI/FITC staining-based laser fluorescence confocal microscopic analysis (reference value: 1.1 %); assay type: functional
# A549 [6] = test: Cytotoxicity against paclitaxel-resistant human A549 cells after 48 hrs by MTT assay; assay type: functional, cell-based; conditions: A549, 48 h; outline: as §1
# A549 [7] = test: Cell cycle arrest in human A549 cells assessed as accumulation at G2/M phase at 10 uM after 24 hrs by propidium iodide staining-based flow cytometry (reference value: 2.78 %); assay type: functional
# K562 = test: Cytotoxicity against human K562 cells after 48 hrs by MTT assay; assay type: functional, cell-based; conditions: Homo sapiens, K562, 48 h; outline: as §1
# A549 [8] = test: Induction of apoptosis in human A549 cells assessed as late apoptotic cells at 10 uM after 24 hrs by annexin V-FITC/propidium iodide staining-based flow cytometry (reference value: 1.02%); assay type: functional
# A549 [9] = test: Cell cycle arrest in human A549 cells assessed as accumulation at G2/M phase at 0.1 uM after 24 hrs by propidium iodide staining-based flow cytometry (reference value: 2.78 %); assay type: functional
# A549 [10] = test: Cell cycle arrest in human A549 cells assessed as accumulation at S phase at 5 uM after 24 hrs by propidium iodide staining-based flow cytometry (reference value: 9.12 %); assay type: functional
# A549 [11] = test: Induction of apoptosis in human A549 cells assessed as viable cells at 1 uM after 24 hrs by annexin V-FITC/propidium iodide staining-based flow cytometry (reference value: 94.08%); assay type: functional; conditions: A549, 24 h, read-out: Activity
# A549 [12] = test: Cell cycle arrest in human A549 cells assessed as accumulation at G1 phase at 1 uM after 24 hrs by propidium iodide staining-based flow cytometry (reference value: 87.56 %); assay type: functional
# Tubulin (Homo sapiens) = Tubulin (Homo sapiens) (UniProt P68371+Q9H4B7+P0DPH7+P68366+Q13509+Q71U36+P04350+Q3ZCM7+P07437+P68363+Q9BQE3+Q6PEY2+Q13885+Q9BVA1+Q9BUF5); test: (§3) Activation of tubulin (unknown origin) polymerization; assay type: protein-complex assay
# Outline: (§4)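 Purified brain tubulin (kit), final 3.0 mg/mL, in 80.0 mM PIPES sesquisodium pH 6.9, 2.0 mM MgCl2, 0.5 mM EGTA, 1 mM GTP, 10.2% glycerol; components prewarmed to 37 °C, reaction started by adding tubulin. A340 read each minute for 1 h. Single-point % stimulation used 10 μM compound; EC50 from 3.75, 7.5, 15, 30, 60 μM.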
# Tubulin = test: as §3; assay type: protein-complex assay, Homo sapiens; outline: as §4
# A549 [13] = test: Antitumor activity against human A549 cells xenografted in ig dosed BALB/c nude mouse assessed as tumor growth inhibition measured on day 16; assay type: functional, organism-based
# Outline: (§5)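 Male BALB/c nude mice, 5 weeks old (18–20 g), implanted subcutaneously in the right armpit with A549 tumor fragments (3 mm3). On day 13, at 100–200 mm3, daily intragastric dosing began: 100 or 500 mg/kg test compound, or 30 mg/kg paclitaxel, in Tween-80 diluted with saline. Vehicle given ip. Tumor volume and body weight followed; n = 6; inhibition rate at day 16.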
# A549 [14] = test: Induction of apoptosis in human A549 cells assessed as viable cells at 5 uM after 24 hrs by annexin V-FITC/propidium iodide staining-based flow cytometry (reference value: 94.08%); assay type: functional; conditions: A549, 24 h, read-out: Activity
# A549 [15] = test: Induction of apoptosis in human A549 cells assessed as viable cells at 10 uM after 24 hrs by annexin V-FITC/propidium iodide staining-based flow cytometry (reference value: 94.08%); assay type: functional; conditions: A549, 24 h, read-out: Activity
# A549 [16] = test: Cell cycle arrest in human A549 cells assessed as accumulation at G1 phase at 10 uM after 24 hrs by propidium iodide staining-based flow cytometry (reference value: 87.56 %); assay type: functional
# SW480 = test: Cytotoxicity against human SW480 cells after 48 hrs by MTT assay; assay type: functional, cell-based; conditions: Homo sapiens, SW480, 48 h; outline: as §1
# A549 [17] = test: Antitumor activity against human A549 cells xenografted in BALB/c nude mouse assessed as tumor growth inhibition at 100 mg/kg, ig measured on day 16; assay type: functional; conditions: A549, po, 384 h, route intragastric, read-out: TGI; outline: as §5
# A549 [18] = test: Effect on chromosomal alteration in human A549 cells at 10 uM after 22 hrs by DAPI/FITC staining-based laser fluorescence confocal microscopic analysis
# A549 [19] = test: Cell cycle arrest in human A549 cells assessed as accumulation at S phase at 10 uM after 24 hrs by propidium iodide staining-based flow cytometry (reference value: 9.12 %); assay type: functional
# A549 [20] = test: Effect on microtubule dynamics in human A549 cells at 5 to 10 uM after 22 hrs by DAPI/FITC staining-based laser fluorescence confocal microscopic analysis; assay type: functional, cell-based; outline: as §2
# A549 [21] = test: Antitumor activity against human A549 cells xenografted in BALB/c nude mouse assessed as tumor growth inhibition at 500 mg/kg, ig measured on day 16; assay type: functional; conditions: A549, po, 384 h, route intragastric, read-out: TGI; outline: as §5
# A549 [22] = test: Cell cycle arrest in human A549 cells assessed as accumulation at S phase at 0.1 uM after 24 hrs by propidium iodide staining-based flow cytometry (reference value: 9.12 %); assay type: functional
# [23] = Cytotoxicity against human QGY cells after 48 hrs by MTT assay; assay type: functional, cell-based; conditions: Homo sapiens, QGY, 48 h; outline: as §1
# HeLa = test: Resistance index, ratio of IC50 for paclitaxel-resistant human HeLa cells to IC50 for paclitaxel-sensitive human HeLa cells; assay type: functional; outline: as §1
# Mus musculus = test: Toxicity in human A549 cells xenografted BALB/c nude mouse assessed as change in body weight at 100 to 500 mg/kg, ig; assay type: organism-based; design: dose 100-500 mg/kg, route intragastric; conditions: in vivo, po; outline: as §5
smiles,measurement,setting,value
COc1cc([C@@H]2C[C@]2(CO)C(=O)Nc2ccccc2Cl)cc(OC)c1OC,IC50,A549 [1],4.4 µM
same,Activity,A549 [2],Active
same,Activity,A549 [3],28.62%
same,Activity,A549 [4],78.7%
same,Activity,A549 [5],78.8%
same,IC50,A549 [6],5.3 µM
same,Activity,A549 [7],79.92%
same,IC50,K562,16.9 µM
same,Activity,A549 [8],2.99%
same,Activity,A549 [9],12.53%
same,Activity,A549 [10],10.81%
same,viability at 1 µM,A549 [11],80.2%
same,Activity,A549 [12],38.41%
same,Activity,Tubulin (Homo sapiens),Dose-dependent effect
same,EC50,Tubulin,19.7 µM
same,TGI,A549 [13],Dose-dependent effect
same,viability at 5 µM,A549 [14],59%
same,viability at 10 µM,A549 [15],40.9%
same,Activity,A549 [16],9.85%
same,IC50,SW480,13.2 µM
same,inhibition in vivo at 100 mg/kg,A549 [17],44.6%
same,Activity,A549 [18],Active
same,Activity,A549 [19],10.29%
same,Activity,A549 [20],Active
same,inhibition in vivo at 500 mg/kg,A549 [21],55.9%
same,Activity,A549 [22],9.54%
same,IC50,[23],15.7 µM
same,Ratio IC50,HeLa,1.3
same,Activity,Mus musculus,Non-toxic

# From ChEMBL document CHEMBL2311397, “Design and synthesis of cyclopropylamide analogues of combretastatin-A4 as novel microtubule-stabilizing agents” (J Med Chem, 2013)
